# Bioassay records as filed in PubChem BioAssay.
# Shown are actives, neighbours in structure and some others; about 3.1% of the full set was active somewhere.
# NS3 helicase inh = blocks Hepatitis C virus NS3 helicase unwinding | NS3 helicase DNA unwinding, Cy5 molecular beacon fluorescence | inhibition, % at 10.9 µM | actives 0.56% (n = 290,000) | AID 1800;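 active = inhibition above the mean of all tested compounds plus 3 SD, set per campaign, cut at about 35% in these data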;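 note: 0% = DMSO wells and 100% = thioflavine S control wells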
#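 Test system: hepatitis C virus NS3 helicase domain fragment enzyme. Also added: annealed dual-labelled DNA beacon duplex, ATP-started. Timing: 60 min unwinding reaction at 25 °C after ATP addition. Technique: Cy5 fluorescence. Measure: % inhibition of unwinding.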
# IMP-1 inhibitor = inhibitors of Pseudomonas aeruginosa IMP-1 metallo-beta-lactamase; purified IMP-1, nitrocefin hydrolysis, epi-absorbance fluorescence; inhibition, % at 5.6 µM; actives 0.45% (n = 290,000); AID 1556;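 active = inhibition above the mean plus 3 SD of all compounds in the same screening run, cut at about 4.5% in these data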;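 note: 0% = IMP-1 with DMSO and 100% = DMSO wells lacking enzyme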
#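 System: purified IMP-1; amount: IMP-1 0.2 nM before substrate addition; compound: single dose, 5.6 µM; times: 25 °C, 15 min preincubation, 25 min reaction; signal: Epi-absorbance via hydrolysed-nitrocefin quenching of white-plate fluorescence, 480/530 nm, EDTA stop; benchmarks: DMSO with and without IMP-1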
# PHOSPHO1 inh = PHOSPHO1 (human) inhibition; Q8TCT1; recombinant PHOSPHO1, absorbance phosphatase assay; inhibition, % at 13.3 µM; actives 1.1% (n = 290,000); AID 1565; in the data active = inhibition above about 60%
# Target sequence (Q8TCT1 whole entry, looked up): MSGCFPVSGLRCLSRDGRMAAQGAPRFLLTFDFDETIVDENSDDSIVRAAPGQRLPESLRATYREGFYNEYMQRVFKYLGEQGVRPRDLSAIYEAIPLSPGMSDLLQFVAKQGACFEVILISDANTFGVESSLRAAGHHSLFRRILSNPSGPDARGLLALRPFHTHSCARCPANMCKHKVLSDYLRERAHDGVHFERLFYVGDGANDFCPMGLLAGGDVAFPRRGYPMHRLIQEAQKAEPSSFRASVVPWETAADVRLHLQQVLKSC
# core dimer inh = HCV core protein dimerization inhibition | actives 0.33% (n = 300,000) | TR-FRET GST/Flag-core106 dimerization, 1536-well | inhibition, % at 5 µM;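 active = inhibition above the mean of all tested compounds plus 3 SD, set per screening campaign, cut at about 45% in these data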
#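 Assay system – GST-tagged and Flag-tagged HCV core protein residues 1-106 · Quantity – core106 proteins, GST 13.5 nM and Flag 17 nM · Benchmarks – unlabelled core106 and no-GST-core106 wells · Read-out basis – percent inhibition of core106 dimerization signal · Detection – time-resolved FRET, ex 340 nm, em 617 and 671 nm · Schedule – 4 h at 22.5 °C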
# SUMO HTRF inh = blocks human SUMOylation mediated by UBC9; P63279; HTRF SUMOylation assay, SAE1/SAE2 + UBC9, in vitro; inhibition, % at 35 µM; actives 0.36% (n = 290,000); AID 2006; in the data active = inhibition above about 50%, passing the limit was not always enough
# Target sequence (P63279 whole entry, looked up): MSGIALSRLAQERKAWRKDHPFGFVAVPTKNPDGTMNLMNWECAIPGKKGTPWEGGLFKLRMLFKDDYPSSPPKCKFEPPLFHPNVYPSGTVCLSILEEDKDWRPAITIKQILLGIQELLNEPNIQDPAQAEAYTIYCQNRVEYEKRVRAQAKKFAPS
# VIM-2 inh = blocks Pseudomonas aeruginosa VIM-2 metallo-beta-lactamase; purified VIM-2, nitrocefin hydrolysis, epi-absorbance fluorescence; inhibition, % at 5.6 µM; actives 0.89% (n = 290,000); AID 1527;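 active = inhibition above the mean of all tested compounds plus 3 SD, cutoff set per screening run, cut at about 7.5% in these data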;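 note: red hydrolysis product quenches plate fluorescence so inhibitors raise well fluorescence; 0% = enzyme with DMSO and 100% = DMSO without enzyme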
# The depositor's hits bear a star; x = no result shown.
SMILES,NS3 helicase inh,IMP-1 inhibitor,PHOSPHO1 inh,core dimer inh,SUMO HTRF inh,VIM-2 inh
COc1ccc(-n2cc(-c3ccccc3)[nH]c2=S)cc1,-3,-5,-6,-12,5,-4
O=C(CSc1nnc(NC(=O)Cc2ccccc2)s1)NCc1ccco1,3,-5,20,-3,20,-1
Nc1c(C(=O)N2CCCCC2)sc(=S)n1-c1ccccc1,2,-2,86*,5,-4,-3
O=C(Nc1ccc(Cl)cc1)N1CC=CCC1,-4,8.1*,9,2,0,-2
CCOc1cc(C(N)=O)cc(Br)c1OC,5,4.6*,-3,5,2,2
Cc1cccc(/C=N/NC(=O)Cn2nc(C)cc2C)n1,1,-4,5,3,8,-4
NC(=O)c1oc2ccccc2c1NC(=O)C1COc2ccccc2O1 (stereo unspecified),-18,-1,-23,-3,1,-2
COc1ccccc1CNC(=O)C(C)n1cccc1C(=O)c1ccccc1 (stereo unspecified),7,-1,64*,-19,x,-4
Cc1c(OC(C(=O)O)c2ccccc2)ccc2c3c(c(=O)oc12)CCC3 (stereo unspecified),7,-2,-3,x,0,7.7*
CCc1nn(CC(=O)NCCCN(C)Cc2ccccc2)c(=O)c2cc3sc(C)cc3n12,-31,-1,28,0,8,9.0*
Oc1cc2ccccc2cc1-c1n[nH]c(=S)o1,28,-3,96*,12,26,-2
Cc1nnc2ccc(-c3ccc(NC(=O)Cc4cccs4)cc3)nn12,-5,1,24,56*,28,4
CC(=O)c1ccc(NC(=O)CSc2nnc(-c3ccco3)c(-c3ccco3)n2)cc1,35,0,18,36,90*,-5
COc1cc(C2C(C(=O)c3ccc(C)o3)=C(O)C(=O)N2c2cc(C)on2)cc(OC)c1OC (stereo unspecified),x,x,x,1,x,x
O=c1cc(CN2CCN(Cc3ccccc3)CC2)c2cc3c(cc2o1)CCC3,-3,1,-10,3,4,7.7*
Cc1cc(C)cc(NC(=O)Nc2ccccc2N2CCCCC2)c1,-9,1,-8,6,-1,-3
COc1ccc(-c2n[nH]c(=S)n2C2CCCCC2)cc1,-4,-3,100*,-2,10,7
O=C(NCCCN1CCCC1=O)Nc1ccccc1F,-2,-1,29,-6,14,1
Cc1cccc(Nc2nnc(SCC(=O)NCc3cccs3)s2)c1,-3,-1,34,3,9,0
COc1ccc(CCn2c(C)cc(C(=O)COC(=O)c3ccc(NC(=O)CC#N)cc3)c2C)cc1,21,-2,48,50*,40,-1
Cc1ccc(NC(=S)N2CCC(NC(=O)c3ccc(F)cc3)CC2)cc1,13,-2,19,-2,-2,-2
CCOc1ccc(N(CC(=O)NCCSCc2ccc(Cl)cc2)S(C)(=O)=O)cc1,-19,-1,30,-3,-22,1
O=C(COc1ccccc1)Nc1cccc2c1CCCC2,-9,-1,-38,1,-12,1
CC(/C=C1\SC(=S)N(NC(=O)c2ccc(C)cc2)C1=O)=C\c1ccccc1,9,-2,-84,67*,1,-3
COc1cc(/C=N/NC(=O)C(=O)/C=C2\NC(C)(C)Cc3ccccc32)ccc1O,-10,-3,10,2,35,1
SMILES,NS3 helicase inh,IMP-1 inhibitor,PHOSPHO1 inh,core dimer inh,SUMO HTRF inh,VIM-2 inh
COc1cccc(-n2ccnc2SCC(=O)NCc2ccccc2)c1,-31,-2,62*,-1,-8,-2
CCOC(=O)c1c(-c2ccccc2)oc2ccc(OCC(O)CN(C)C)cc12 (stereo unspecified),-61,-3,40,-6,40,8.9*
COc1c[nH]n(-c2ccccc2)c(=O)c1=O,x,x,x,6,x,x
CCCCNC(=O)Nc1nnc(C(C)(C)C)s1,8,-2,33,-1,1,-5
Cc1cccc(N(CC(=O)NC(C)(C)C)C(=O)CCC(=O)Nc2nccs2)c1,4,-4,31,-3,6,-2
Cn1ncc(Cl)c1C(=O)N1CCN(c2ncccn2)CC1,0,-3,63*,-15,18,-1
COc1ccc(-c2csc(-n3ncc(-c4ccccn4)c3N)n2)cc1,-2,-3,20,3,7,-1
O=S(=O)(O)c1cc(O)c2c(O)c(N=Nc3cc(Cl)ccc3O)c(S(=O)(=O)O)cc2c1,34,5.7*,37,-98,-30,-8
Cn1c(-c2ccc(F)cc2)cnc1SCC(=O)Nc1ccccc1,-12,0,-3,3,-2,-2
CCN(CC)c1ccc(NC(=O)Nc2cccc(C(C)=O)c2)cc1,5,-2,74*,-27,-7,-2
CC(=O)c1c(C)[nH]c(C(=O)NCc2ccco2)c1C,3,2,7,-2,10,0
CCN1CCN(CCCN(Cc2cccs2)C(=S)Nc2ccccc2C)CC1,8,-4,13,-7,9,-3
N#CC(c1nc2ccccc2nc1N1CCCCC1)S(=O)(=O)c1ccc(Cl)cc1 (stereo unspecified),x,x,-42,x,75*,x
CC(C)Cn1c(N)c(C(=O)COC(=O)/C=C/c2ccccc2)c(=O)n(C)c1=O,x,x,x,3,x,x
O=[N+]([O-])/C(=C\Nc1ccccc1Cl)S(=O)(=O)c1ccccc1,11,1,87*,-4,13,-2
CC(Sc1nc2ccccc2c(=O)n1C)C(=O)N(C)C1CCCCC1 (stereo unspecified),x,x,x,3,x,x
COCCn1c(N)c(C#N)c2nc3ccccc3nc21,8,-3,13,-3,81*,0
Cc1cccc(-n2c(-c3ccncc3)n[nH]c2=S)c1C,2,-3,-20,49*,14,-1
COc1ccc([N+](=O)[O-])cc1NC(=O)C(C)Sc1nc(-c2ccccc2)cs1 (stereo unspecified),0,-3,1,10,-1,-3
N#Cc1ccc(-c2ccc(Cl)cc2)nc1SCC(=O)c1cccc(Cl)c1,6,1,76*,8,13,-2
CCn1c(N2CCN(C(=O)c3ccco3)CC2)nc2ccccc21,-5,-1,x,-2,0,-1
S=c1[nH]nc(CSCc2ccccc2Cl)n1-c1ccccc1,6,2,105*,0,-3,0
Oc1c(Br)cc(Br)cc1/C=N/c1nc2c(s1)CCCC2,8,-1,x,5,x,-2
Cc1cnc(NC(=O)c2cccc(S(=O)(=O)N3CC(C)OC(C)C3)c2)s1 (stereo unspecified),-2,-1,-21,0,-11,-1
